Assay results published in ChEMBL document CHEMBL4706687, “Synthesis and Pharmacological Evaluation of Novel Non-nucleotide Purine Derivatives as P2X7 Antagonists for the Treatment of Neuroinflammation” (J Med Chem, 2021).
The source made the active and inactive calls. The rule behind the calls is not given here.

Assays:
Type in all cases: cell-based
[1] = target: T1, P2X purinoceptor 7 (Rattus norvegicus) (UniProt Q64663); test: Antagonist activity at rat P2X7 receptor expressed in Xenopus laevis oocytes assessed as reduction in ATP-induced channel currents at 100 uM by TEVC electrophysiology assay relative to control; settings: Oocyte, filed as antagonist
T1 sequence (whole entry): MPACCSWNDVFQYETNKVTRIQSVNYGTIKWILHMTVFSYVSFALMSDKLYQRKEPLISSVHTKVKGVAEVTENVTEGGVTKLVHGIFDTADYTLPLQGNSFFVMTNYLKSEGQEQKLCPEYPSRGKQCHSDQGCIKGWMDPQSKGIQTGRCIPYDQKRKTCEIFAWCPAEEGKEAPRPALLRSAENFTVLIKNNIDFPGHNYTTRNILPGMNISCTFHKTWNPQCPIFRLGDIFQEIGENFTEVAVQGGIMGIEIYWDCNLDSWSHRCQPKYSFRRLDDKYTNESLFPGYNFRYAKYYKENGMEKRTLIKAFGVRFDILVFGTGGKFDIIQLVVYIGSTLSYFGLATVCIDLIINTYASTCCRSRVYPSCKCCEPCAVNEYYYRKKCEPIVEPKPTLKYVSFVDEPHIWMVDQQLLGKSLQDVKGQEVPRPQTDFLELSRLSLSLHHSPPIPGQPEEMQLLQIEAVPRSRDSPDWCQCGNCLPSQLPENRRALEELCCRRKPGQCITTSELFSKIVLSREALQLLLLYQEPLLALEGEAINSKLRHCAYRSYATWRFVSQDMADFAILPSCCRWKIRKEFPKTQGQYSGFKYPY
Outline: (§1)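 Two-electrode voltage clamp at −70 mV in low divalent-cation solution, oocytes incubated 1–2 days at 16–18 °C after 50 nL cRNA injection: rP2X1 and rP2X4 at 0.5 mg/mL, rP2X2 0.1 mg/mL, rP2X7 25 μg/mL. ATP 10 μM for rP2X1 and rP2X2, 30 μM for rP2X4 and rP2X7. Compound applied 3 min without perfusion. Currents normalized to control; three oocytes from two frogs.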

P2X purinoceptor 7 = target: T2, P2X purinoceptor 7 (Homo sapiens, UniProt Q99572); test: Antagonist activity at human P2X7 receptor expressed in HEK293 cells assessed as reduction in benzoyl-ATP-induced YO-PRO-1 dye uptake pre-incubated for 20 mins before YO-PRO-1 addition and measured after 25 mins by fluorescence plate reader analysis relative to control
T2 sequence (Q99572 whole entry): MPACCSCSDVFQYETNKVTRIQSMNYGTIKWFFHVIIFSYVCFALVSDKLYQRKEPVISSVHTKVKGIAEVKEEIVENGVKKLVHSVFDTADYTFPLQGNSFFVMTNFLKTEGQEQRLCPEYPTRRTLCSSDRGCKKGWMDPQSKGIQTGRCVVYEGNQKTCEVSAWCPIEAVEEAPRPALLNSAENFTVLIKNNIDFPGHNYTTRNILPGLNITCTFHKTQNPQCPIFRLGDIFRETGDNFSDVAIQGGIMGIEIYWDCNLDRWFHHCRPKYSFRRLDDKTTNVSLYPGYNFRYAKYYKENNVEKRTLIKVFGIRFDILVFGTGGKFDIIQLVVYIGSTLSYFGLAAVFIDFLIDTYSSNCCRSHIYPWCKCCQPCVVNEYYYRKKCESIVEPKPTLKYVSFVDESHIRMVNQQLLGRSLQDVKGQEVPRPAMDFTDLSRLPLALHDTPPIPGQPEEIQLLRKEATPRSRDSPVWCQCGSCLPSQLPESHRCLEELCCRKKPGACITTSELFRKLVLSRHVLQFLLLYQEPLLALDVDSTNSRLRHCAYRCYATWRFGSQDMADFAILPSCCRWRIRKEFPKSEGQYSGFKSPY
Outline: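 Stably transfected hP2X7-HEK293 cells, 48 h after seeding, in Mg²⁺-free Krebs-HEPES (0.2 mM CaCl₂, pH 7.4). Compound preincubation 20 min, then YO-PRO-1 2 μM, then BzATP 30 μM. Fluorescence at 485/520 nm read for 25 min. Each well normalized to Fmax (0.5% Triton X-100) and Fmin (2 M MnCl₂): F = (Fx − F0)/(Fmax − Fmin). Triplicates from three cultures. IC50 is the concentration halving BzATP-induced uptake.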

[2] = target: T3, P2X purinoceptor 4 (Rattus norvegicus) (UniProt P51577); test: Antagonist activity at rat P2X4 receptor expressed in Xenopus laevis oocytes assessed as reduction in ATP-induced channel currents at 100 uM by TEVC electrophysiology assay relative to control; settings: Oocyte; outline: as §1
T3 sequence (whole entry): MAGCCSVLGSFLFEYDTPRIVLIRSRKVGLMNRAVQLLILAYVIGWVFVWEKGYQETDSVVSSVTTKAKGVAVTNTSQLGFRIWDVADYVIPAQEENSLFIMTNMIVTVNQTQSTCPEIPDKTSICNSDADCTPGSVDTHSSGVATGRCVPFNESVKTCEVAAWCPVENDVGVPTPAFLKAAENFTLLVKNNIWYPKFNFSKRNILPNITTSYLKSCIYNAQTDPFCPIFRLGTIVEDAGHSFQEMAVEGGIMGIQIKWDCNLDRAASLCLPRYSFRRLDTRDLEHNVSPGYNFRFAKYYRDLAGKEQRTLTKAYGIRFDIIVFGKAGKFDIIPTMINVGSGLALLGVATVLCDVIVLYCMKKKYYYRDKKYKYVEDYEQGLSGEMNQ

In the case of `O=C(Cn1cnc2c(Cl)ncnc21)c1ccc(Cl)cc1Cl`, the inhibition [1] is reported as “Active”, the IC50 (P2X purinoceptor 7) is reported as 9 µM and the inhibition [2] is reported as “inactive”.
